Source: ChEMBL document CHEMBL4346672, “Antimicrobial and KPC/AmpC inhibitory activity of functionalized benzosiloxaboroles” (Eur J Med Chem, 2019)
Values after ≈ are worked out from the molar mass of the structure shown. Active and inactive are the calls of the source. The rule behind the calls is not given here.

Columns and labels:
[1] = tested on: Stenotrophomonas maltophilia; assay: Antibacterial activity against Stenotrophomonas maltophilia ATCC 13637 assessed as diameter of zone inhibition measured after 18 hrs by CLSI disc diffusion method; format: functional
In short: (§1)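 Disc diffusion on Mueller-Hinton II agar. Compounds dissolved in DMSO. Strains stored at -80 °C and subcultured twice on tryptic soy agar before testing. Inhibition zones read after 35 °C, 18 h.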

[2] = tested on: Enterobacter cloacae; assay: Antibacterial activity against Enterobacter cloacae DSM 6234 assessed as fold reduction of MIC in presence of efflux pump inhibitor PAbetaN incubated for 18 hrs by broth microdilution method; format: functional
In short: (§2)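 MICs determined with and without PAβN at 50 mg/L in Mueller-Hinton broth containing 1 mM MgSO₄. 2-fold serial dilutions per CLSI. Fold change taken from the paired MICs after 35 °C, 18 h.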

[3] = tested on: Escherichia coli; assay: Antibacterial activity against Escherichia coli ATCC 25922 assessed as diameter of zone inhibition measured after 18 hrs by CLSI disc diffusion method; format: functional; in short: as §1
[4] = tested on: Bacillus subtilis; assay: Antibacterial activity against Bacillus subtilis ATCC 6633 assessed as diameter of zone inhibition measured after 18 hrs by CLSI disc diffusion method; format: functional; in short: as §1
[5] = tested on: Saccharomyces cerevisiae; assay: Antifungal activity against Saccharomyces cerevisiae ATCC 9763 diameter of zone inhibition incubated for 24 hrs by CLSI disc diffusion method; format: functional
In short: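 Disc-diffusion run on Mueller-Hinton II agar with 2% glucose and 0.5 mg/L methylene blue, using compounds in DMSO. Yeast was precultured on Sabouraud dextrose agar (24–48 h, 30 °C). Zones read after 24 h at 35 °C.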

[6] = tested on: Enterobacter cloacae; assay: Antibacterial activity against Enterobacter cloacae DSM 6234 assessed as diameter of zone inhibition measured after 18 hrs by CLSI disc diffusion method; format: functional; in short: as §1
[7] = tested on: Klebsiella pneumoniae; assay: Antibacterial activity against Klebsiella pneumoniae ATCC 13883 measured after 18 hrs by CLSI broth dilution method; format: functional; conditions: ATCC 13883, 18 h
In short: (§3)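 Broth MIC in Mueller-Hinton II broth following CLSI, compounds dissolved in DMSO. Strains subcultured twice on tryptic soy agar before testing. Growth read after 35 °C, 18 h.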

[8] = tested on: Escherichia coli; assay: Antibacterial activity against Escherichia coli ATCC 25922 measured after 18 hrs by CLSI broth dilution method; format: functional; conditions: ATCC 25922, 18 h; in short: as §3
[9] = tested on: Acinetobacter baumannii; assay: Antibacterial activity against Acinetobacter baumannii ATCC 19606 assessed as diameter of zone inhibition measured after 18 hrs by CLSI disc diffusion method; format: functional; in short: as §1
[10] = tested on: Saccharomyces cerevisiae; assay: Antifungal activity against Saccharomyces cerevisiae ATCC 9763 assessed as decrease in fungal cell growth at 0.78 to 12.5 mg/L incubated for 24 hrs by CLSI broth dilution method; format: functional; conditions: ATCC 9763, 24 h
In short: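 Yeast strain subcultured on Sabouraud dextrose agar for 24–48 h at 30 °C before testing. Compounds dissolved in DMSO.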

[11] = tested on: Candida parapsilosis; assay: Antifungal activity against Candida parapsilosis ATCC 22019 assessed as diameter of zone inhibition incubated for 24 hrs by CLSI disc diffusion method; format: functional
In short: (§4)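 Yeast disc diffusion on Mueller-Hinton agar supplemented with 2% glucose and 0.5 mg/L methylene blue. Compounds in DMSO. Yeasts subcultured on Sabouraud dextrose agar before testing. Zones read after 35 °C, 24 h.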

[12] = tested on: Pichia kudriavzevii; assay: Antifungal activity against Candida krusei ATCC 6258 assessed as diameter of zone inhibition incubated for 24 hrs by CLSI disc diffusion method; format: functional; in short: as §4
[13] = tested on: Enterobacter cloacae; assay: Antibacterial activity against Enterobacter cloacae DSM 6234 measured after 18 hrs by CLSI broth dilution method; format: functional; conditions: DSM 6234, 18 h; in short: as §3
[14] = tested on: Proteus mirabilis; assay: Antibacterial activity against Proteus mirabilis ATCC 12453 measured after 18 hrs by CLSI broth dilution method; format: functional; conditions: ATCC 12453, 18 h; in short: as §3
[15] = tested on: Pseudomonas aeruginosa; assay: Antibacterial activity against Pseudomonas aeruginosa ATCC 27853 assessed as diameter of zone inhibition measured after 18 hrs by CLSI disc diffusion method; format: functional, organism-based; in short: as §1
[16] = tested on: Burkholderia cepacia; assay: Antibacterial activity against Burkholderia cepacia ATCC 25416 assessed as diameter of zone inhibition measured after 18 hrs by CLSI disc diffusion method; format: functional; in short: as §1
[17] = Dissociation constant, pKa1 of compound in 0.1 M NaOH by potentiometric analysis; format: physicochemical
[18] = tested on: Staphylococcus aureus; assay: Antibacterial activity against Staphylococcus aureus ATCC 6538P assessed as diameter of zone inhibition measured after 18 hrs by CLSI disc diffusion method; format: functional; in short: as §1
[19] = tested on: Enterococcus faecium; assay: Antibacterial activity against Enterococcus faecium ATCC 6057 measured after 18 hrs by CLSI broth dilution method; format: functional; conditions: ATCC 6057, 18 h; in short: as §3
[20] = tested on: Meyerozyma guilliermondii; assay: Antifungal activity against Candida guilliermondii IBA 155 assessed as diameter of zone inhibition incubated for 24 hrs by CLSI disc diffusion method; format: functional; in short: as §4
[21] = tested on: Staphylococcus epidermidis; assay: Antibacterial activity against Staphylococcus epidermidis ATCC 12228 assessed as diameter of zone inhibition measured after 18 hrs by CLSI disc diffusion method; format: functional; in short: as §1
[22] = tested on: Meyerozyma guilliermondii; assay: Antifungal activity against Candida guilliermondii IBA 155 assessed as decrease in fungal cell growth at 0.78 to 12.5 mg/L incubated for 24 hrs by CLSI broth dilution method; format: functional; conditions: IBA 155, 24 h
In short: (§5)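 Yeast broth dilution in RPMI 1640 with 2% glucose, compounds in DMSO. Yeasts pre-grown on Sabouraud dextrose agar. Growth read after 35 °C, 24 h.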

[23] = tested on: Enterococcus faecalis; assay: Antibacterial activity against Enterococcus faecalis ATCC 29212 measured after 18 hrs by CLSI broth dilution method; format: functional; conditions: ATCC 29212, 18 h; in short: as §3
[24] = tested on: Pseudomonas aeruginosa; assay: Antibacterial activity against Pseudomonas aeruginosa ATCC 27853 measured after 18 hrs by CLSI broth dilution method; format: functional; conditions: ATCC 27853, 18 h; in short: as §3
[25] = tested on: Staphylococcus aureus; assay: Antibacterial activity against Staphylococcus aureus ATCC 6538P measured after 18 hrs by CLSI broth dilution method; format: functional; in short: as §3
[26] = tested on: Candida albicans; assay: Antifungal activity against Candida albicans ATCC 90028 assessed as decrease in fungal cell growth at 0.78 to 12.5 mg/L incubated for 24 hrs by CLSI broth dilution method; format: functional; conditions: ATCC 90028, 24 h; in short: as §5
[27] = tested on: Candida albicans; assay: Antifungal activity against Candida albicans ATCC 90028 assessed as diameter of zone inhibition incubated for 24 hrs by CLSI disc diffusion method; format: functional; in short: as §4
[28] = tested on: Stenotrophomonas maltophilia; assay: Antibacterial activity against Stenotrophomonas maltophilia ATCC 13637 measured after 18 hrs by CLSI broth dilution method; format: functional; conditions: ATCC 13637, 18 h; in short: as §3
[29] = tested on: Staphylococcus epidermidis; assay: Antibacterial activity against Staphylococcus epidermidis ATCC 12228 measured after 18 hrs by CLSI broth dilution method; format: functional; conditions: ATCC 12228, 18 h; in short: as §3
[30] = tested on: Stenotrophomonas maltophilia; assay: Antibacterial activity against Stenotrophomonas maltophilia ATCC 13637 assessed as fold reduction of MIC in presence of efflux pump inhibitor PAbetaN incubated for 18 hrs by broth microdilution method; format: functional; in short: as §2
[31] = tested on: Serratia marcescens; assay: Antibacterial activity against Serratia marcescens ATCC 13880 measured after 18 hrs by CLSI broth dilution method; format: functional; conditions: ATCC 13880, 18 h; in short: as §3
[32] = tested on: Escherichia coli; assay: Antibacterial activity against Escherichia coli ATCC 25922 assessed as fold reduction of MIC in presence of efflux pump inhibitor PAbetaN incubated for 18 hrs by CLSI broth microdilution method; format: functional; in short: as §2
[33] = tested on: Burkholderia cepacia; assay: Antibacterial activity against Burkholderia cepacia ATCC 25416 measured after 18 hrs by CLSI broth dilution method; format: functional; conditions: ATCC 25416, 18 h; in short: as §3

Compound | diameter of the inhibition zone (DIZ) [1] | fold change (FC) [2] | diameter of the inhibition zone (DIZ) [3] | diameter of the inhibition zone (DIZ) [4] | diameter of the inhibition zone (DIZ) [5] | diameter of the inhibition zone (DIZ) [6] | MIC [7] | MIC [8] | diameter of the inhibition zone (DIZ) [9] | MIC [10] | diameter of the inhibition zone (DIZ) [11] | diameter of the inhibition zone (DIZ) [12] | MIC [13] | MIC [14] | diameter of the inhibition zone (DIZ) [15] | diameter of the inhibition zone (DIZ) [16] | pKa [17] | diameter of the inhibition zone (DIZ) [18] | MIC [19] | diameter of the inhibition zone (DIZ) [20] | also measured
C[Si]1(C)OB(O)c2cc(B(O)O)cc(F)c21 | inactive | 32 | inactive | 22 mm | inactive | inactive | > 400 µg/mL | > 400 µg/mL | inactive | 400 µg/mL (≈ 1670 µM) | inactive | inactive | > 400 µg/mL | > 400 µg/mL | inactive | inactive | 6.6 | 18 mm | 200 µg/mL (≈ 834 µM) | inactive | diameter of the inhibition zone (DIZ) [21]: 29 mm; MIC [22]: 400 µg/mL (≈ 1670 µM); MIC [23]: 400 µg/mL (≈ 1670 µM); MIC [24]: > 400 µg/mL; MIC [25]: 50 µg/mL (≈ 208 µM); MIC [26]: 400 µg/mL (≈ 1670 µM); diameter of the inhibition zone (DIZ) [27]: inactive; MIC [28]: > 400 µg/mL; MIC [29]: 50 µg/mL (≈ 208 µM); fold change (FC) [30]: 16; MIC [31]: > 400 µg/mL; fold change (FC) [32]: 8; MIC [33]: > 400 µg/mL
C[Si]1(C)OB(O)c2c(C=O)cc(F)c(F)c21 | inactive | 64 | inactive | 18 mm | 13 mm | inactive | > 400 µg/mL | > 400 µg/mL | inactive | 100 µg/mL (≈ 413 µM) | inactive | inactive | > 400 µg/mL | > 400 µg/mL | inactive | inactive | 5.2 | 21 mm | 400 µg/mL (≈ 1650 µM) | 12 mm | diameter of the inhibition zone (DIZ) [21]: 28 mm; MIC [22]: 400 µg/mL (≈ 1650 µM); MIC [23]: 400 µg/mL (≈ 1650 µM); MIC [24]: > 400 µg/mL; MIC [25]: 50 µg/mL (≈ 207 µM); MIC [26]: 400 µg/mL (≈ 1650 µM); diameter of the inhibition zone (DIZ) [27]: 11 mm; MIC [28]: 400 µg/mL (≈ 1650 µM); MIC [29]: 100 µg/mL (≈ 413 µM); fold change (FC) [30]: 4; MIC [31]: > 400 µg/mL; fold change (FC) [32]: 64; MIC [33]: > 400 µg/mL
C[Si]1(C)OB(O)c2ccc(C(F)(F)F)cc21 | 14 mm | 16 | inactive | 47 mm | 15 mm | inactive | > 400 µg/mL | > 400 µg/mL | 13 mm | 200 µg/mL (≈ 813 µM) | 12 mm | 13 mm | > 400 µg/mL | > 400 µg/mL | inactive | inactive | 6.6 | 20 mm | 25 µg/mL (≈ 102 µM) | 16 mm | diameter of the inhibition zone (DIZ) [21]: 20 mm; MIC [22]: 200 µg/mL (≈ 813 µM); MIC [23]: 50 µg/mL (≈ 203 µM); MIC [24]: > 400 µg/mL; MIC [25]: 50 µg/mL (≈ 203 µM); MIC [26]: 50 µg/mL (≈ 203 µM); diameter of the inhibition zone (DIZ) [27]: 14 mm; MIC [28]: 400 µg/mL (≈ 1630 µM); MIC [29]: 25 µg/mL (≈ 102 µM); fold change (FC) [30]: 16; MIC [31]: > 400 µg/mL; fold change (FC) [32]: 16; MIC [33]: > 400 µg/mL
